These results are taken from publication PMC4740292 (EBioMedicine, 2015).

For data set [1], the system named is JFH-1 genotype 2a infectious virus (HCVcc). The following applies: for TI (CC50/EC50) / EC50 / HCVcc infection / HCV entry inhibition (in words): Huh7.5.1.
Data set [2] relates to Huh7.5.1 cells. As to the kind of experiment: Cytotoxicity. Type of data set: cell-based, human.
Data set [3] concerns HCVcc-Luc. In words: Time-of-addition assay, HCVcc-Luc on Huh7.5.1 cells. Type of data set: cell-based, Hepatitis C virus. The following applies: 2 μM for 3 h, added at indicated time points. In a few lines: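 Huh7.5.1 cells inoculated with HCVcc-Luc at 37 °C for 3 h. At set time points, test compound at 2 μM (or DMSO) added for 3 h, then removed. Cells kept a further 48 h at 37 °C before luciferase readout. Mean of n = 3 with s.d.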

Data set [4] addresses cell surface PHB1 and 2 (Homo sapiens, UniProt P35232+Q99623). In words: Cell surface biotinylation assay, Huh7.5.1 cells. Format: cell-based. The conditions noted are these: 20 nM.
In data set [5] the test system is CHIKVpp. In words: CHIKVpp infection of Huh7.5.1 cells, luciferase assay. Type of data set: cell-based, Chikungunya virus. The following applies: Huh7.5.1, Roc-A 10 nM, Fig. S3F.
The target in data set [6] is PHB-CRaf interaction (Homo sapiens, UniProt P35232+Q99623). As to the kind of experiment: Co-IP of Flag-CRaf and V5-tagged PHB1 & 2 in 293T cells. Format: cell-based. The conditions noted are these: 20 nM. In a few lines:
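Flag-CRaf and V5-tagged PHB1 and PHB2 co-expressed in 293T cells by co-transfection. Cells left untreated or exposed to test compound at 20 nM, then immunoprecipitated with anti-Flag antibody. Co-precipitated PHB1/PHB2 and CRaf detected by immunoblotting.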

Data set [7] has as its system HCVpp. In words: HCVpp infection of primary human hepatocytes. Format: cell-based, Hepatitis C virus. The conditions noted are these: pretreatment of PHHs at non-cytotoxic concentrations.
In data set [8] the target is PHB1, PHB2, CRaf, Ras (Homo sapiens, UniProt P35232+Q99623). As to the kind of experiment: Western blotting of cellular PHB1, PHB2, CRaf and Ras in Huh7.5.1 cells. Type of data set: cell-based. The following applies: 20 nM, 1, 2 and 3 days.
Data set [9] concerns HCV replicon cell line 2-3(+). As to the kind of experiment: HCV replicon cell line 2-3. Format: cell-based, Hepatitis C virus (Genotype 1b). The conditions noted are these: 20 nM, 24, 48 or 72 hours, replicon cells.
Data set [10] in a line: Human liver microsomal stability assay. Format: in vitro ADME. The conditions noted are these: both, human liver microsomes, pH 7.4. A general note: Microsomes from liver hold many membrane-bound enzymes, among them those of drug oxidation.
The mark [11] stands for this setting: compounds incubated with cells for a total of 3 h.
Where [12] appears, read: compounds incubated with cells for a total of 48 h.

Where two headings read alike, the source gives them in different places.

PHB1, PHB2, CRaf, Ras, sequence (P35232 2-272 limits assumed): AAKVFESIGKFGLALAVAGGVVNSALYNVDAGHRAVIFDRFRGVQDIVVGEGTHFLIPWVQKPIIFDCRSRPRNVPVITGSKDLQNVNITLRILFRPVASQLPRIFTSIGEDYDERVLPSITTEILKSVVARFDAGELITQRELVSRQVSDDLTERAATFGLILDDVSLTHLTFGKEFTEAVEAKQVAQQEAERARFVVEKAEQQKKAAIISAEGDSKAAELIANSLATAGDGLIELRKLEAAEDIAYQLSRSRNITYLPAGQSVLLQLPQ
PHB1, PHB2, CRaf, Ras, sequence (Q99623 2-299 limits assumed): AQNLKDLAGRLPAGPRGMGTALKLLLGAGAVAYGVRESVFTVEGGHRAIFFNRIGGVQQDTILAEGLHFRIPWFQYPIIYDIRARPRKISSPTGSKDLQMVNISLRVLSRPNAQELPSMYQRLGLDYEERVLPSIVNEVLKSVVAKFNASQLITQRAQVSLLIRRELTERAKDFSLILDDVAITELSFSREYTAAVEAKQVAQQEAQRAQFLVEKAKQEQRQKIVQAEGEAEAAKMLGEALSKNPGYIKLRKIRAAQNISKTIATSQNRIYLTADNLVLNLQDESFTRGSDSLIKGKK
PHB-CRaf interaction, sequence (P35232 whole entry): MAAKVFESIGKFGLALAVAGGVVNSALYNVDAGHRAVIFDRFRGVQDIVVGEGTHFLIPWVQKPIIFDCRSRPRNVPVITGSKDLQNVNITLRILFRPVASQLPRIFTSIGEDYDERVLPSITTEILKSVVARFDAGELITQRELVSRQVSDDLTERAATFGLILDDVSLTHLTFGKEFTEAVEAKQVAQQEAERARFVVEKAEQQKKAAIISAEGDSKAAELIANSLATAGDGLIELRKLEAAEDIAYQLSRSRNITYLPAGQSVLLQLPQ
PHB-CRaf interaction, sequence (Q99623 whole entry): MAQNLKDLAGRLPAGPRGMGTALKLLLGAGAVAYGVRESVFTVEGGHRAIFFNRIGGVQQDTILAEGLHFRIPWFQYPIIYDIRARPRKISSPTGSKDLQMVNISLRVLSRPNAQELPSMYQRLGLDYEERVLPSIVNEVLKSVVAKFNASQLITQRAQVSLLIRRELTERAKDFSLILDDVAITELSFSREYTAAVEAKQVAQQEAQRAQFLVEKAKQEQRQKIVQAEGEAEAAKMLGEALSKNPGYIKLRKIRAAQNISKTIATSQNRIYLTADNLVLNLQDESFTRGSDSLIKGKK

The term EC50 denotes the concentration that produces a half-maximal response. High values mean a need for much substance, low ones an effect from little substance. By CC50 is commonly meant the concentration that lowers cell viability or growth by half. The low end stands for harm at low concentration, the high end for better tolerance by the cells. Consider (±)-aglaroxin C [(±) Aglaroxin C (C10)], for which the “TI (CC50/EC50)” value came out at 100 in data set [1] (3 h incubation) and 500 in [1] (48 h incubation). In addition, in data set [1] (JFH-1 genotype 2a infectious virus in cell culture), the “half-maximum effective concentrations (EC50), in words” value is on record as “picomolar”. Moreover, the EC50 in [1] (setting [11]) stood at 100 nM; in [1] (setting [12]) it was 0.04 nM. Also, the CC50 in data set [2] (setting [11]) is 10000 nM; in [2] (setting [12]), 20 nM. Besides, the “anti-HCV activity by time of addition” value in data set [3] is reported as “maximal anti-HCV activity when added together with the virus but lost its activity when added 3 h after the infection was initiated”.

As for `CONC(=O)[C@H]1[C@@H](O)[C@@]2(O)c3c(OC)cc(OC)cc3O[C@@]2(c2ccc(OC)cc2)[C@@H]1c1ccccc1` [Compound E2, (-)-NH hydroxamate], the “anti-HCV activity by time of addition” value in data set [3] is “appeared to inhibit HCV no matter when added”.

In data set [1] (setting [11]), (+)-rocaglamide [(+) Roc-A] had an EC50 of more than 200000 nM. In data set [2] (setting [11]), this compound showed a CC50 of 300000 nM.

In the case of (+)-aglaroxin C, in [1] (3 h incubation), the “TI (CC50/EC50)” value is reported as 5a. Besides, a half-maximal response in [1] (setting [11]) (EC50) required 20000 nM. In [2] (setting [11]), this compound yielded a CC50 of 100000 nM.

With (-)-aglaroxin C [(−)-Aglaroxin C], the “TI (CC50/EC50)” value in data set [1] (3 h incubation) was determined as 60a. Further, the “HCVcc infection / HCV entry inhibition (in words)” value in data set [1] is recorded as “active enantiomer for HCV viral entry inhibition”. In data set [1] (setting [11]), the midpoint of the response, the EC50, lay at 200 nM. This compound registered a CC50 in [2] (setting [11]) of 12000 nM.

As to (-)-rocaglamide [(−) Roc-A], the figures for the “TI (CC50/EC50)” value in data set [1] (3 h incubation) and in data set [1] (48 h incubation) were 50 and 75, respectively. The “HCVcc infection / HCV entry inhibition (in words)” value in data set [1] is “stronger inhibition on HCV entry than the (+) enantiomer”. Further, the results for the EC50 in [1] (setting [11]) and in data set [1] (setting [12]) were 1000 nM and 4 nM, respectively. Besides, the CC50 worked out at 50000 nM in data set [2] (setting [11]) and 300 nM in [2] (setting [12]).

As a reminder, the half-life is how long it takes for the measured level to halve. A higher half-life goes with slow decline. As for `COc1ccc([C@@]23Oc4cc(OC)cc(OC)c4[C@]2(O)[C@H](O)[C@H](C(=O)N(C)C)[C@H]3c2ccccc2)cc1` [Roc-A, rocaglamide A], the “HCVcc infection / HCV entry inhibition (in words)” value in data set [1] is given as “significantly reduced”. The “cell surface expression of PHB1 and 2” value in data set [4] was “decreased the cell surface expression of PHB1 and 2”. Further, in data set [5], the CHIKVpp infection result was “significantly reduced”. In addition, the PHB-CRaf interaction entry in [6] is listed as “disrupted the PHB-CRaf interaction”. In [7], the “HCVpp entry (in words)” value is given as “suppressed HCVpp entry”. Besides, in [8], the “PHB1, 2, Ras and CRaf total protein level” value is “decreased PHB1, 2, Ras, and CRaf at the total protein level”. The “HCV RNA replication or protein translation” value in data set [9] is on record as “did not inhibit HCV RNA replication or protein translation”. The half-life at 1 µM in [10] turned out to be 37 min.
